According to ChEMBL document CHEMBL1135915, “Structure-activity relationships in 1,4-benzodioxan-related compounds. 7. Selectivity of 4-phenylchroman analogues for alpha(1)-adrenoreceptor subtypes” (J Med Chem, 2002):

Experiments:
[1] = target: T1, Alpha-1A adrenergic receptor (Rattus norvegicus, UniProt P43140); test: Antagonistic affinity tested against isolated Rat Prostatic Vas Deferens Alpha-1A adrenergic receptor; format: functional, tissue-based; details: read-out: pA2 (converted)
T1 sequence (P43140 whole entry): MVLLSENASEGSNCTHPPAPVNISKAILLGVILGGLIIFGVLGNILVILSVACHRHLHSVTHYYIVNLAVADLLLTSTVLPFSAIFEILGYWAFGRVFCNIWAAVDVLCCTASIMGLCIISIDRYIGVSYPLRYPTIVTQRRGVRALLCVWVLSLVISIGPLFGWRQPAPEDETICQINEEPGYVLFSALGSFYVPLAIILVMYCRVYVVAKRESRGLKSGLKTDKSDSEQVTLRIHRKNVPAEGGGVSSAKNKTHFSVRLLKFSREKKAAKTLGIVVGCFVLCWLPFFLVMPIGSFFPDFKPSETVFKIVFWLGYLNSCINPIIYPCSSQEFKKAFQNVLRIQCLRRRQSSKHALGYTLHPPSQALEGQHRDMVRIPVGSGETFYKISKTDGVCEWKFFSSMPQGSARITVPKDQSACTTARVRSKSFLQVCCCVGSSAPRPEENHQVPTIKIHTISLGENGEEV

[2] = target: T1, Alpha-1A adrenergic receptor; test: Antagonistic affinity tested against isolated Rat Prostate Alpha-1A adrenergic receptor; format: functional; details: read-out: pA2 (converted)
In short: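 Prostate strips from male Wistar rats (275-300 g), 2 g tension in modified Krebs at 37 °C, 95% O2/5% CO2, pH 7.4, primed with 1.0 µM (-)-noradrenaline. After 90 min wash, a cumulative noradrenaline curve was run, then a second after 30 min antagonist equilibration. Single antagonist concentration in the range 0.01-1 µM; pKB by van Rossum.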

[3] = target: T2, Alpha-1D adrenergic receptor (Rattus norvegicus, UniProt P23944); test: Antagonistic affinity tested against isolated Rat Thoracic Aorta Alpha-1D adrenergic receptor; format: functional, tissue-based; details: read-out: pA2 (converted)
T2 sequence (P23944 whole entry): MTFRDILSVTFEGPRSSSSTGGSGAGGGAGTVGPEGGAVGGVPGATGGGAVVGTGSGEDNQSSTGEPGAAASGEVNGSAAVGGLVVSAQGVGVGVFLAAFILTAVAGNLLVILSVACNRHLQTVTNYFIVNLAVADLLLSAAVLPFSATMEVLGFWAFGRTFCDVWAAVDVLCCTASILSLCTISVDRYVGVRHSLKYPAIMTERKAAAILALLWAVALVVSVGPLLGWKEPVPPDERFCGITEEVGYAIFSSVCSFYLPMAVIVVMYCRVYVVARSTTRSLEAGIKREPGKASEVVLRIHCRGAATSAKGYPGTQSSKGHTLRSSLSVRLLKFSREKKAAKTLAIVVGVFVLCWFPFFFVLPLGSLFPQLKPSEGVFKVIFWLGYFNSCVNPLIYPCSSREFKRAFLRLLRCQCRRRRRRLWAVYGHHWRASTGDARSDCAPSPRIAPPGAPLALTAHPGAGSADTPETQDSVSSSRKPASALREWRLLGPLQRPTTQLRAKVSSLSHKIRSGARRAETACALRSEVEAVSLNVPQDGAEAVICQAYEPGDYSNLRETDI

[4] = target: T3, Alpha-1B adrenergic receptor (Rattus norvegicus, UniProt P15823); test: Antagonistic affinity tested against isolated Rat Spleen Alpha-1B adrenergic receptor; format: functional; details: read-out: pA2 (converted)
T3 sequence (P15823 whole entry): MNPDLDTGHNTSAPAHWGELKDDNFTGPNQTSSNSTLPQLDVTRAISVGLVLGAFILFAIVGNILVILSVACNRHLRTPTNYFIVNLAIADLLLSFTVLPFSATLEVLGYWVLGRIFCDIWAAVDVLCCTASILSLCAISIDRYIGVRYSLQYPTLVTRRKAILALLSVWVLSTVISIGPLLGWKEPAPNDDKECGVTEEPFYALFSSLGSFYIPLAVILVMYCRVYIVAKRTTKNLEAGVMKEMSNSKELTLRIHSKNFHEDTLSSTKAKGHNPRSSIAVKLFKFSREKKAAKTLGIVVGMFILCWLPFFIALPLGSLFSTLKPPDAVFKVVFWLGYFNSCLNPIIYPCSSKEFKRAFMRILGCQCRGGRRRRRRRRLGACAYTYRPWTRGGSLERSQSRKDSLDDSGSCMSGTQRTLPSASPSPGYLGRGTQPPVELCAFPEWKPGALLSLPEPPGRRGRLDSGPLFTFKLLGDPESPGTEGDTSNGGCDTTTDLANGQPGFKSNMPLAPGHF
In short: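 Rat spleen strips, 1 g resting tension, in Krebs with 4.0 µM propranolol and 0.01 mM K2EDTA, equilibrated 2 h. Cumulative isometric (-)-phenylephrine curves at 30 min intervals; the second served as control.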

[5] = target: T4, Alpha-1A adrenergic receptor (Homo sapiens, UniProt P35348); test: Affinity constant on CHO cells expressing Human recombinant Alpha-1A adrenergic receptor; format: cell-based
T4 sequence (P35348 whole entry): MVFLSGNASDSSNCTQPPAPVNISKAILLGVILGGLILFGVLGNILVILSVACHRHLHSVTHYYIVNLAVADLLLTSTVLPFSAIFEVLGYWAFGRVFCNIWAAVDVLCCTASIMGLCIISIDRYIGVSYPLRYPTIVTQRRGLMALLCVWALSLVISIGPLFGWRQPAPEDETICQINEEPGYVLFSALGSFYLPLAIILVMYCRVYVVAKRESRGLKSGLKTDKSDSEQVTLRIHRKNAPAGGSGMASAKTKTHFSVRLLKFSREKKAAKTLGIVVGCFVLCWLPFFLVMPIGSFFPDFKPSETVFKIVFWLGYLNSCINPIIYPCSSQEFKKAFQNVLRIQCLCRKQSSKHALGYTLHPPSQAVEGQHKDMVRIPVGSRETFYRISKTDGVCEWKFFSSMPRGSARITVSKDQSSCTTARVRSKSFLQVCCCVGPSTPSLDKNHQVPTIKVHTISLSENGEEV

[6] = target: T5, 5-hydroxytryptamine receptor 1A (Homo sapiens, UniProt P08908); test: Affinity constant on HeLa cells expressing Human recombinant 5-hydroxytryptamine receptor 1A
T5 sequence (P08908 whole entry): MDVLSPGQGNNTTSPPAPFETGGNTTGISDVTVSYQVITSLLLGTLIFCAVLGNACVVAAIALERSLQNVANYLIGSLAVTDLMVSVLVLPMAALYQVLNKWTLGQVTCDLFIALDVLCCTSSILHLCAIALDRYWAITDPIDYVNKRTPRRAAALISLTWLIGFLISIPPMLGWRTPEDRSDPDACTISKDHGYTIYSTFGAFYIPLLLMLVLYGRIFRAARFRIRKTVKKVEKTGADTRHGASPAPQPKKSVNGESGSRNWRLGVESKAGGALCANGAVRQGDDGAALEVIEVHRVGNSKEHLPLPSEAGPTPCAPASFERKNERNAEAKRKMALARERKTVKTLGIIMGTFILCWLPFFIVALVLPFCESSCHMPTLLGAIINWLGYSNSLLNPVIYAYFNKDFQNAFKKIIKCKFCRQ

[7] = target: T6, Alpha-1D adrenergic receptor (Homo sapiens, UniProt P25100); test: Affinity constant on CHO cells expressing Human recombinant Alpha-1D adrenergic receptor; format: cell-based
T6 sequence (P25100 whole entry): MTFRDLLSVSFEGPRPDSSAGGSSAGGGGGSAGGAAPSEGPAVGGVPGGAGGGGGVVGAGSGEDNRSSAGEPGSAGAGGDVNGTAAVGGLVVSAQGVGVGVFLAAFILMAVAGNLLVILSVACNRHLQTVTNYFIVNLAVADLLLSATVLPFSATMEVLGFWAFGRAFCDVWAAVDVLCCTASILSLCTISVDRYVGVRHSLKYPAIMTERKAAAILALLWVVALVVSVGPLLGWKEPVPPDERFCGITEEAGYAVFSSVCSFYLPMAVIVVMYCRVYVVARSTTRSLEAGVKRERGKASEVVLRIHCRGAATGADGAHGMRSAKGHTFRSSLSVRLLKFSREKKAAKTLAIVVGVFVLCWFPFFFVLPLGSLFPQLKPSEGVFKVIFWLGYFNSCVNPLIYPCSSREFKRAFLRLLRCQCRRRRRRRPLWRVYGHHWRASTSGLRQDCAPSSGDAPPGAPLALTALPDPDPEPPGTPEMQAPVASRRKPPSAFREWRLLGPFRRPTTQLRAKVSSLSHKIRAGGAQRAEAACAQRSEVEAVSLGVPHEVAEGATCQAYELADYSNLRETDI

[8] = target: T7, Alpha-1B adrenergic receptor (Homo sapiens, UniProt P35368); test: Affinity constant on CHO cells expressing Human recombinant Alpha-1B adrenergic receptor; format: cell-based
T7 sequence (P35368 whole entry): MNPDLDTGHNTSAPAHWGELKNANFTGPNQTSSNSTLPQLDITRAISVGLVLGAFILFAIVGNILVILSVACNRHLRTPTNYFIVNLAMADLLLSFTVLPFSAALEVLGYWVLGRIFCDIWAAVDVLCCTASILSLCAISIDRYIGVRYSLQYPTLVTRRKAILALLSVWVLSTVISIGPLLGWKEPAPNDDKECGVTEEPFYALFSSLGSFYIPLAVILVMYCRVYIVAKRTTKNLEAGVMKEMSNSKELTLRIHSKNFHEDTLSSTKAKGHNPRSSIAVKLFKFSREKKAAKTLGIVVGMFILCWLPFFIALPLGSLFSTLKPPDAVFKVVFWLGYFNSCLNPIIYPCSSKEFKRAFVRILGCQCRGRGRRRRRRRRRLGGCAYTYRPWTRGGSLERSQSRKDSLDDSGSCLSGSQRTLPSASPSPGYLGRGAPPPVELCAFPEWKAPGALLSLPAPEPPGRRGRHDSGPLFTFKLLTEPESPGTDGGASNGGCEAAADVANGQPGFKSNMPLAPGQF

| Kb [1] | Kb [2] | Kb [3] | Kb [4] | Ki [5] | Ki [6] | Ki [7] | Ki [8] | SMILES |
| --- | --- | --- | --- | --- | --- | --- | --- | --- |
| 0.309 nM | 0.537 nM | 1.58 nM |  |  |  |  |  | COc1cccc(OC)c1OCCNCC1COc2ccccc2O1 (stereo not drawn) |
| 5.75 nM | 5.89 nM | 32.4 nM | 2510 nM |  |  |  |  | COc1cccc(OC)c1OCCNC[C@@H]1Oc2ccccc2O[C@H]1c1ccccc1 |
| 209 nM | 107 nM | 61.7 nM | 302 nM | 2.34 nM | 10.2 nM | 22.9 nM | 27.5 nM | COc1cccc(OC)c1OCCNC[C@H]1C[C@H](c2ccccc2)c2ccccc2S1 |
| 178 nM | 288 nM | 91.2 nM | 110 nM | 0.513 nM | 6.31 nM | 17 nM | 12.3 nM | COc1cccc(OC)c1OCCNCC1Cc2ccccc2C(c2ccccc2)C1 (stereo not drawn) |
| 1.32 nM | 1.12 nM | 0.275 nM | 28.8 nM | 0.0501 nM | 6.46 nM | 0.0891 nM | 0.0398 nM | COc1cccc(OC)c1OCCNC[C@@H]1C[C@H](c2ccccc2)c2ccccc2O1 |
| 58.9 nM | 33.9 nM | 16.6 nM | 67.6 nM | 0.398 nM | 10.7 nM | 3.63 nM | 2.82 nM | COc1cccc(OC)c1OCCNCCOc1ccccc1Cc1ccccc1 |
| 6.17 nM | 4.9 nM | 17.4 nM | 155 nM | 0.0891 nM | 15.1 nM | 0.437 nM | 1.15 nM | COc1cccc(OC)c1OCCNCC1CC(c2ccccc2)c2ccccc2S1 (stereo not drawn) |
| 0.447 nM | 0.347 nM | 2 nM | 26.3 nM | 0.251 nM | 11 nM | 0.182 nM | 1.23 nM | COc1cccc(OC)c1OCCNCC1CC(c2ccccc2)c2ccccc2C1=O (stereo not drawn) |
|  |  |  | 33.1 nM |  | 0.372 nM |  | 708 nM | COc1ccccc1N1CCN(CCN2C(=O)CC3(CCCC3)CC2=O)CC1 [BMY-7378] |
